Experiment [1] has as its system Plasmodium yoelii. The experiment is described as follows: Antimalarial activity against chloroquine-resistant Plasmodium yoelii N-67 infected in Swiss mouse assessed as suppression of parasitaemia level at 50 mg/kg, ip qd for 4 days. The class given is functional. Conditions: route intraperitoneal. The method, boiled down:
(§1)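 Swiss mice (22±2 g), groups of five, inoculated with 1×10^6 P. yoelii N-67 parasitized RBC on day 0; compounds as aqueous suspension with a few drops Tween 80, given intraperitoneally in 0.2 mL once daily days 0–3. Parasitemia from thin blood smears days 4–6, group mean % suppression vs untreated controls; survivors counted on day 28.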

The test system of experiment [2] is Plasmodium yoelii. The experiment in a line: Antimalarial activity against chloroquine-resistant Plasmodium yoelii N-67 infected in Swiss mouse assessed as mouse survival at 50 mg/kg, ip qd for 4 days. The class given is functional, organism-based. More on the design: dose 50 mg/kg. The method, boiled down: as §1
Experiment [3] is described as follows: Inhibition of beta-hematin formation after 16 hrs. The class given is functional. In outline:
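Plasma came from male Swiss mice (15–20 g) infected with 1 × 10⁵ infected RBCs. Blood was drawn at 50% parasitemia by cardiac puncture into 2.0% citrate and spun at 4 °C. Hemin substrate ([…]) and compound were incubated in 100 mM acetate buffer, pH 5.1, at 37 °C for 16 h with shaking. The pellet was washed in SDS buffers. IC50 was the mean of three experiments in triplicate.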

The subject of experiment [4] is Plasmodium falciparum 3D7. The experiment is described as follows: Selectivity index, IC50 for african green monkey Vero cells to IC50 for Plasmodium falciparum 3D7.
In the next experiment the test system is Plasmodium falciparum. The experiment is described as follows: Antimalarial activity against chloroquine-sensitive Plasmodium falciparum 3D7 infected in erythrocytes after 72 hrs by syber green 1 assay. Conditions: 3D7, 72 h.
In experiment [5] the test system is Plasmodium yoelii. The experiment is described as follows: Antimalarial activity against chloroquine-resistant Plasmodium yoelii N-67 infected in Swiss mouse assessed as suppression of parasitaemia level at 25 mg/kg, ip qd for 4 days. The class given is functional. Conditions: route intraperitoneal. In outline: as §1
Experiment [6] relates to Plasmodium yoelii. The experiment in a line: Antimalarial activity against chloroquine-resistant Plasmodium yoelii N-67 infected in Swiss mouse assessed as suppression of parasitaemia level at 100 mg/kg, po qd for 4 days. The class given is functional. The method, boiled down:
(§2)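 Swiss mice (22±2 g), groups of five, inoculated with 1×10^6 P. yoelii N-67 parasitized RBC on day 0; compounds as aqueous suspension with a few drops Tween 80, given orally in 0.1 mL once daily days 0–3. Parasitemia from thin blood smears days 4–6, group mean % suppression vs untreated controls; survivors counted on day 28.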

In experiment [7] the test system is Plasmodium yoelii. The experiment is described as follows: Antimalarial activity against chloroquine-resistant Plasmodium yoelii N-67 infected in Swiss mouse assessed as suppression of parasitaemia level at 50 mg/kg, po qd for 4 days. The class given is functional. In outline: as §2
Experiment [8] deals with Plasmodium yoelii. The experiment is described as follows: Antimalarial activity against chloroquine-resistant Plasmodium yoelii N-67 infected in Swiss mouse assessed as mouse survival at 25 mg/kg, ip qd for 4 days. The class given is functional, organism-based. Also on record: dose 25 mg/kg. In outline: as §1
The subject of experiment [9] is Plasmodium yoelii. The experiment is described as follows: Antimalarial activity against chloroquine-resistant Plasmodium yoelii N-67 infected in Swiss mouse assessed as mouse survival at 100 mg/kg, po qd for 4 days. The class given is functional, organism-based. More on the design: dose 100 mg/kg. The method, boiled down:
as §2

Experiment [10] relates to Plasmodium yoelii. The experiment is described as follows: Antimalarial activity against chloroquine-resistant Plasmodium yoelii N-67 infected in Swiss mouse assessed as mouse survival at 50 mg/kg, po qd for 4 days. The class given is functional, organism-based. Also on record: dose 50 mg/kg. In outline: as §2

Each structure is given as a SMILES string. In brackets after ≈: the same amount, converted by molar mass. Activity calls are given as the source filed them. No cut-off for these calls is given here.

Take `Cc1ccc(Nc2nc(NCCCN3CCOCC3)nc(Nc3cccc(Nc4ccnc5cc(Cl)ccc45)c3)n2)cc1`: in the experiment on Plasmodium yoelii [1], the Activity is reported as 100%. Besides, the outcome in the experiment with Plasmodium yoelii [2] was inactive. The values for the IC50 (in [3]; in the experiment on Plasmodium falciparum) were 2.7 µg/mL (≈ 4.53 µM) and 34.6 nM, respectively. The “Selectivity Index” value in experiment [4] was found to be 321.48.

Consider `Clc1ccc2c(Nc3ccc(Nc4nc(NCCCN5CCOCC5)nc(N5CCCCC5)n4)cc3)ccnc2c1`, for which the Activity in the experiment on Plasmodium yoelii [1], with Plasmodium yoelii [5], with Plasmodium yoelii [6] and in the experiment on Plasmodium yoelii [7] was 100% throughout. The outcome in the experiment with Plasmodium yoelii [2] and in the experiment on Plasmodium yoelii [9] was Active. The result in the experiment on Plasmodium yoelii [8] and in the experiment on Plasmodium yoelii [10] was inactive. The half-maximal inhibitory concentration (IC50) in [3] turned out to be 2.71 µg/mL (≈ 4.72 µM); in the experiment with Plasmodium falciparum it was 23.1 nM. Moreover, the “Selectivity Index” value in experiment [4] amounted to 170.18.

As to `Clc1ccc2c(Nc3ccc(Nc4nc(NCCCN5CCOCC5)nc(Nc5ccccc5)n4)cc3)ccnc2c1`, the Activity in the experiment with Plasmodium yoelii [1], with Plasmodium yoelii [5] and in the experiment with Plasmodium yoelii [6] was 100% in each case. Moreover, the result in the experiment on Plasmodium yoelii [2] was Active. Also, the result in the experiment on Plasmodium yoelii [8] and in the experiment on Plasmodium yoelii [9] was inactive. The concentration for half-maximal inhibition (IC50) in experiment [3] turned out to be 2.98 µg/mL (≈ 5.12 µM); with Plasmodium falciparum, 3.01 nM. Besides, the “Selectivity Index” value in experiment [4] was 154.29.

For the molecule `CCN1CCN(c2nc(Nc3ccc(Nc4ccnc5cc(Cl)ccc45)cc3)nc(N3CCCCC3)n2)CC1`, the Activity with Plasmodium yoelii [1], in the experiment with Plasmodium yoelii [5], with Plasmodium yoelii [6] and in the experiment on Plasmodium yoelii [7] was 100% throughout. The result with Plasmodium yoelii [2] and in the experiment with Plasmodium yoelii [9] was Active. The outcome with Plasmodium yoelii [8] and in the experiment on Plasmodium yoelii [10] was inactive. Also, the 50% inhibitory concentration (IC50) came to 2.79 µg/mL (≈ 5.13 µM) in [3] and 29.7 nM in the experiment on Plasmodium falciparum. In [4], the “Selectivity Index” value turned out to be 124.85.

The record behind these values is ChEMBL document CHEMBL1667763, “4-anilinoquinoline triazines: a novel class of hybrid antimalarial agents” (Eur J Med Chem, 2011).
